Experimental data from different studies.
Each line is one published result; the experiments were not run side by side.
Target: High affinity nerve growth factor receptor (NTRK1, Homo sapiens, UniProt P04629)

With `CN(C)C(=O)c1cc2cnc(Nc3ccc(-c4ccc5c(=O)cc(N6CCOCC6)oc5c4)cc3)nc2n1C1CCCC1` the remaining binding was 3.7% (binding, competition with immobilised ligand; 1 µM).
For `COc1ccc2oc(-c3ccc4nc(N)oc4c3)c/c(=N\c3ccccc3NC(=O)CCN)c2c1`, the remaining binding was 88% (binding; 1 µM).
The remaining binding of `C[C@H]1CC[C@H](n2c3cnccc3c3cnc(Nc4ccc5c(n4)CCN(C(=O)CO)C5)nc32)CC1` is reported as 18% (cell-free assay, competition with immobilised ligand; 1 µM).
`CO[C@@H]1[C@H](N(C)C(=O)c2ccccc2)C[C@H]2O[C@]1(C)n1c3ccccc3c3c4c(c5c6ccccc6n2c5c31)C(=O)NC4` has an inhibition of 98% (enzyme activity, inhibitor; 1 µM).
The remaining binding of `COc1ccc2[nH]c3c4[nH]c5ccc(OC)cc5c4c4c(c3c2c1)C(=O)NC4=O` is reported as 40% (binding, competition with immobilised ligand; 1 µM).
For `CCCCC(=O)Nc1ccc(-c2ccc3ncn(CCC)c(=O)c3c2)cn1`, the remaining binding was 99% (binding, competition with immobilised ligand; 0.5 µM).
For `C1=C/COCc2cc(ccc2OCCN2CCCC2)Nc2nccc(n2)-c2cccc(c2)COC/1`, the remaining binding was 10% (binding; 0.1 µM).
The inhibition of `C=CC(=O)N1CCC([C@@H]2CCNc3c(C(N)=O)c(-c4ccc(Oc5ccccc5)cc4)nn32)CC1` is reported as 47% (cell-free assay; 1 µM).
With `N#Cc1ccc(NC(=O)Nc2ccccc2)cc1` the remaining binding was 55% (cell-free assay, competition with immobilised ligand; 25 µM).
